The source of these data is the EternaBench riboswitch data.

The series relates to MS2 coat protein. Briefly: apparent Kd, MS2 coat protein; higher = weaker binding; RNA-MaP array; FMN 200 µM where present. The essentials:
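SNAP-549-labelled MS2 coat protein, doubled from 0.7 or 1.5 nM to 3 µM, was titrated over designs transcribed by stalled E. coli RNA polymerase on Illumina sequencing-chip clusters. Titrations were run without and then with constant ligand in 100 mM Tris-HCl pH 7.5, 80 mM KCl, 4 mM MgCl2, BSA, DTT, yeast tRNA and Tween-20. The apparent Kd is the median of filtered per-cluster fits to green signal normalised to red-channel RNA signal and control-cluster median Fmax.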

[1] abbreviates: designed as: ON switch for flavin mononucleotide, no ligand.
Where [2] appears, read: ligand present: flavin mononucleotide, designed as: ON switch for flavin mononucleotide.
Setting [3] is: designed as: OFF switch for flavin mononucleotide, no ligand.
The mark [4] stands for this setting: ligand present: flavin mononucleotide, designed as: OFF switch for flavin mononucleotide.

On to “GGAAAACAUGAGGAUCACCCAUGUGAAAACGUGGGAGGAUAUCGAUGGAAACCAUACUGUCGAGAAGGCCCAUGUC”, for which the “apparent Kd” value is 51.8 nM under setting [1] and 18 nM under setting [2]. For the sequence “AAUAACAGAGGAUAUACUGUUUUAUGUAUUUAUUAUUUUGAACAUGAGGAUCACCCAUGUAGAAGGCUGAUUAA”, the “apparent Kd” value was 33.3 nM under setting [3] and 28.4 nM under setting [4]. Take “GUUUUUUUUAGUUCAUACUAUAAGAUAGAAGGUGAAAUAUUGACAUGAGGAUCACCCAUGUAAUUCAAGGAUAUGUAGUUACUC”: the “apparent Kd” value by setting is: under setting [1], 34.3 nM; under setting [2], 22.7 nM.

Regarding “AGUAUGCGGCAGGAUAUCCAUCCGCGAAAAGGUGGAGAAGGGCUGACAUGAGGAUCACCCAUGUGCGUUUUGUA”, the “apparent Kd” value turned out to be 56 nM under setting [3] and 40 nM under setting [4]. As for “AGAAAAUAUGGGUAGGAUAUAUAAAGAGAAACAUGAGGAUCACCCAUGUAAAGACGAGAGUCAAAAUAGAAGGACUAAAGAAAGAA”, the “apparent Kd” value under setting [1] amounted to 76 nM and the “apparent Kd” value under setting [2] worked out at 59.6 nM. Regarding “CUUUUGUGAGGAUAUUAGUAGUAUAUAAAUAAAAUUACUACUGAGAAGGCACAUGAGGAUCACCCAUGUUCCUC”, the “apparent Kd” value reads like this: under setting [3], 32.7 nM; under setting [4], 124 nM. For “CUUAAGGCAGGAUAUGCUUUUUGUGACAUGAGGAUCACCCAUGUGAUGCAGUUUGGGUGUGCAGAAGGGCCUGAGU”, the “apparent Kd” value was determined as 364 nM under setting [3] and 172 nM under setting [4].

With “UGUCGGAGCAGAGGAUAUUACAUGAGGAUCACCCAUGUAUGAACCAAUAGCUGGAAACAGCAAUGUAAGAAGGCUGGUCCGACA”, the “apparent Kd” value stood at 12.4 nM under setting [3] and 143 nM under setting [4].

Regarding “GCAUGCGUUCGAGGAUAUCGGUGAGAAACGGAACGAGAAGGCGAUCGAAUGUCACAUAUUAUGUACAUGAGGAUCACCCAUGUA”, the “apparent Kd” value is, setting by setting: under setting [1], 126 nM; under setting [2], 37.8 nM.

In the case of “CCAGCAACAUGAGGAUCACCCAUGUAGGAUAUCGCUAUUGUAAUCAUGAAACAUGAUUACAAUAGCGAGAAGGACAUAUGCUGG”, the “apparent Kd” value turned out to be 6.31 nM under setting [3] and 10.1 nM under setting [4]. On to “GGAGCCGGCACUGAGGAUAUUCAUAUUAAAACAUGAGGAUCACCCAUGUAGGCCAGAAGGCCUUGGGAGAAGGCAGGUCGACUCG”, for which the “apparent Kd” value was 406 nM under setting [1] and 28.9 nM under setting [2]. For the sequence “GGCUGGCAGCUAGGAUAUGGGCGAUCACAUGAGGAUCACCCAUGUCAACAUCAAAACAAGAUUAACCAGAAGGAGCCGCGGGUU”, the “apparent Kd” value by setting is: under setting [1], 18.4 nM; under setting [2], 76.7 nM.

Regarding “UAUCCACAUGAGGAUCACCCAUGUGAGGAUAUGAUACUAUGUACUUCGGUACAUAGUAUCAGAAGGCACAGGUC”, the “apparent Kd” value stood at 21.3 nM under setting [3] and 36.3 nM under setting [4].

As for “AUUAUAAUUGAAGGAUAUCUAUAUCCAACAUGAGGAUCACCCAUGUUGAGGAUCACCCAUGUAAAGGAGAAGGUUAAUUAUAAU”, under setting [2], the “apparent Kd” value was found to be 24.6 nM. As to “AGCUGUGGCCGAGGAUAUCUGUUUCAUAAAACCGAAAUAUAAUCGGACAUGAGGAUCACCCAUGUAGAGAAGGCGGUCUCAGCA”, the “apparent Kd” value runs as follows: under setting [3], 16.6 nM; under setting [4], 14.9 nM. As to “GAAGUUUCCUGAGGAUAUACAUGAGGAUCACCCAUGUAAUGCUUGACUUCAGUAGAAGGCGGGAAACGAAAUUUCGGUGAUCAG”, the “apparent Kd” value runs as follows: under setting [3], 353 nM; under setting [4], 140 nM. Taken in the same sequence, the figures for “GAAGCUCUGCAGCGAUUAGCUACAUGAGGAUCACCCAUGUGGGAGGAUAUACGUCGCUCCGCGGAGUAGAAGGCUUACAUGCGG” were 9.86 nM and 21.7 nM.

Consider “GGUAAGAUGCAGAAGGUGUUAGCUAGAGCUACGACAUGAGGAUCACCCAUGUACUAGAAACAGUACAAGGAUAUGCAUCUUACA”, for which the “apparent Kd” value was 17.1 nM under setting [1] and 6.12 nM under setting [2]. For the sequence “GCAGGGUAUGAGAAGGCAUAAUUUAUCUAACCACAUGAUUACAUGAGGAUCACCCAUGUUUCCAAUGAGGAUAUCAUACCGUGC”, the “apparent Kd” value stood at 8.05 nM under setting [3] and 7.54 nM under setting [4]. “UUUUUGUUCAAGAAGGAUGUUUUAGUUUAGAUCAUAGGAUAUUGAUAUAUUGUAGACUCAUGUAACAUGAGGAUCACCCAUGUA”: the “apparent Kd” value stood at 101 nM under setting [1] and 65.4 nM under setting [2].

With “UGAUAGGACAGAGGAUAUGCCGAUAGGAUCUACUAUCGAAGAAUCCUCACAUGAGGAUCACCCAUGUAGAAGGCUGUCCUAUCU”, the “apparent Kd” value under setting [3] was 23 nM and the “apparent Kd” value under setting [4] was found to be 140 nM. Consider “AUCAGCUCGUCAGGAUAUACGUCACUACGUCAGCAGUGUGGUAAGAUCACAUGAGGAUCACCCAUGUAGAAGGGACGAGCUGAU”, for which the “apparent Kd” value by setting is: under setting [3], 21.4 nM; under setting [4], 201 nM.

For the sequence “GAUUUAGAGCAGGAUAUCAUAGAAUUGUAUGAAUGAGAAGGGCUCACAUGAGGAUCACCCAUGUGGUCCUAGAU”, the “apparent Kd” value is, setting by setting: under setting [3], 21.7 nM; under setting [4], 132 nM. For “GUUUAGUGAGGAUAUGUGGCUUCGAUCGUGCGCGGUCUGCUACAGAAGGCACAUGAGGAUCACCCAUGUUUCUC”, the “apparent Kd” value was found to be 173 nM under setting [3] and 527 nM under setting [4]. Taken in the same sequence, the figures for “ACAAUGUGGUAAGGAUAUCCAAUGGCAUCCCUAGGAGAAGGUAUCACAUGAGGAUCACCCAUGUGAAGGAUGGGUUAUCGCAAA” were 223 nM and 121 nM. For the sequence “UGGUAACAUGAGGAUCACCCAUGUCAAAUGAAUCGAGGAUAUGGGAAUUAACAACACAAACUAGAAGGCGAAUUUG”, the “apparent Kd” value under setting [1] came out at 303 nM and the “apparent Kd” value under setting [2] was 247 nM. For “CAACCAGUGAAGGAUAUCAUCGAGGCUCGGCAUUGAGAAGGUUACACAUGAGGAUCACCCAUGUGGUUUCGUUC”, the “apparent Kd” value reads like this: under setting [3], 14.5 nM; under setting [4], 14.7 nM. Regarding “CAUCUUGUGUGAGGAUAUAAUGAUAAGAGGACAUUAGAAGGCACAUGAGGAUCACCCAUGUGGCCAGGUCGGCGGCUCCAUAUA”, the “apparent Kd” value under setting [3] came out at 11.4 nM and the “apparent Kd” value under setting [4] is 17.3 nM. Turning to “GGACCGCUUAGAAUUAGCGGCCGGCAGGAUAUGACAUGAGGAUCACCCAUGUGAACUCCAUUGGGUCAGAAGGGCCACGACACA”, the “apparent Kd” value runs as follows: under setting [3], 23.9 nM; under setting [4], 86.4 nM. “AAGAAGUGAGGAUAUCCUGCUCGUCACUUGCGUGAUGAGUAGGAGAAGGCACAUGAGGAUCACCCAUGUAAAGA”: the “apparent Kd” value runs as follows: under setting [3], 37.4 nM; under setting [4], 41.6 nM. Taken in the same sequence, the figures for “UAAGAGUGAGGAUAUACGUCGCUGGUCAGGAUGGACGCAUGACAUGAGGAUCACCCAUGUAGAAGGCACAAAAC” were 23.8 nM and 43.7 nM. The corresponding values for “UAAACACCCUCAUGUGCCUGAGGACAUGAGGAUCACCCAUGUAAGGAUAUAGCCAUUAAAUCUAACUAGAAGGUACAGGACAUC” are 242 nM and 169 nM.

Consider “AGACUGAAGCAAGGAUAUUGUAAGGUUAUCGUACAAGAAGGUGCUGUUUAUGUCUCUUAACAUGAGGAUCACCCAUGUUUUAAA”, for which the “apparent Kd” value under setting [1] is 19.7 nM and the “apparent Kd” value under setting [2] was 21.8 nM. Take “UUGGACGUCGUAGGAUAUGUAGGAUAUUCCUACAUGAGGAUCACCCAUGUUGACAUUGAAGAAGGACAGAAGGACGAUGUCCAU”: the “apparent Kd” value under setting [1] is 87.7 nM and the “apparent Kd” value under setting [2] was 5.02 nM. In the case of “ACGACGAAAGUCGAACGAUGUAGCAGAAGGACAUGAGGAUCACCCAUGUCAGCUGUGACCUCAAAAUAGGAUAUGCUACAUCGA”, the “apparent Kd” value by setting is: under setting [3], 36.6 nM; under setting [4], 47.6 nM.

On to “CUAUUUAGUGCCUCAUGUACAUGAGGAUCACCCAUGUUAACUUAGGAUAUAUUUAUAUUGAUAGAGUAGAAGGAAGUACUAUUU”, for which the “apparent Kd” value is, setting by setting: under setting [3], 22 nM; under setting [4], 18.8 nM.
